The source made the active and inactive calls. No cut-off for these calls is given here.
Legend:
HL-60 = test: Cytotoxicity against human HL60 cells after 48 hrs by MTT assay; type: functional; conditions: HL-60, 48 h
[1] = Cytotoxicity against human Molt4/C8 cells assessed as growth inhibition after 72 hrs by coulter counter method; type: functional, cell-based; conditions: Molt4/C8, 72 h
[2] = Chemical stability in deuterium oxide/deuterated dimethylsulfoxide after 48 hrs by 1H NMR method; type: physicochemical
Method in brief: (§1)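 Compound solutions were incubated for 48 h at 37 °C, the same time and temperature as the in vitro assays, and checked for hydrolysis to the corresponding phenol.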

Mus musculus [3] = test: Neurotoxicity in mouse at 300 mg/kg, ip after 0.5 hrs; type: toxicity, organism-based; conditions: in vivo
Method in brief: (§2)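 Mice received intraperitoneal doses of 30, 100 and 300 mg/kg. Animals were scored for survival and neurological deficit at 0.5 and 4 h after dosing.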

Rattus norvegicus [4] = test: Toxicity in rat assessed as overt toxicity at 50 mg/kg, po after 0.25 to 4 hrs; type: organism-based; conditions: in vivo
Method in brief: (§3)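 Rats received a single oral dose and were examined for overt toxicity at 0.25, 0.5, 1, 2 and 4 h.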

HSC-2 [5] = test: Cell cycle arrest in human HSC2 cells assessed as accumulation at G0/G1 phase at 7 uM after 24 hrs by propidium iodide staining-based method (reference value: 73%); type: functional
CCRF-CEM = test: Cytotoxicity against human CEM cells assessed as growth inhibition after 72 hrs by coulter counter method; type: functional, cell-based
[6] = Cytotoxicity against human HPC after 48 hrs by MTT assay; type: cell-based; conditions: HPC cells
Method in brief: (§4)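 Nonmalignant human cells were exposed to compounds for 48 h at 37 °C. CC50 was taken as the concentration cytotoxic to 50% of cells.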

L1210 = test: Cytotoxicity against mouse L1210 cells assessed as growth inhibition after 48 hrs by coulter counter method; type: functional, cell-based; conditions: L1210, 48 h
[7] = Chemical stability in pH 7.4 buffer/dimethylsulfoxide after 48 hrs by 1H NMR method; type: physicochemical; conditions: pH 7.4, 48 h; method in brief: as §1
HSC-2 [8] = test: Cell cycle arrest in human HSC2 cells assessed as accumulation at S phase at 7 uM after 24 hrs by propidium iodide staining-based method (reference value: 13%); type: functional
Mus musculus [9] = test: Neurotoxicity in mouse at 300 mg/kg, ip after 4 hrs; type: toxicity, organism-based; conditions: in vivo; method in brief: as §2
[10] = Selectivity index, ratio of CC50 for HGF to CC50 for human HSC4 cells
HSC-2 [11] = test: Cytotoxicity against human HSC2 cells after 48 hrs by MTT assay; type: functional; conditions: HSC-2, 48 h
HSC-3 [12] = test: Induction of apoptosis in human HSC3 cells assessed as PARP1 cleavage at 7 uM after 24 hrs by chemiluminescence method; type: functional, cell-based
Serum = test: Drug metabolism in rat serum/dimethylsulfoxide assessed as 6-benzylidene-2-(4-hydroxybenzylidene)cyclohexanone formation after 48 hrs by 1H NMR method; type: ADME, cell-free; method in brief: as §1
Mus musculus [13] = test: Toxicity in mouse assessed as mortality at 30 to 300 mg/kg, ip after 0.5 to 4 hrs; type: organism-based; conditions: in vivo
Method in brief: (§5)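 Mice were given compound intraperitoneally at 30, 100 and 300 mg/kg. Animals were checked for survival and neurological deficit at 0.5 and 4 h after dosing.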

[14] = Selectivity index, ratio of CC50 for HGF to CC50 for human HSC2 cells; conditions: pooled result: one value given for 3 cell lines, strains, targets or settings
[15] = Selectivity index, ratio of CC50 for human HPC to CC50 for human HSC4 cells
HSC-4 = test: Cytotoxicity against human HSC4 cells after 48 hrs by MTT assay; type: functional; conditions: HSC-4, 48 h
[16] = Selectivity index, ratio of CC50 for HGF to CC50 for human HSC3 cells; conditions: pooled result: one value given for 3 cell lines, strains, targets or settings
[17] = Selectivity index, ratio of CC50 for HPLF to CC50 for human HSC4 cells
HSC-3 [18] = test: Cytotoxicity against human HSC3 cells after 48 hrs by MTT assay; type: functional; conditions: HSC-3, 48 h
[19] = Selectivity index, ratio of CC50 for HGF to CC50 for human HL60 cells; conditions: pooled result: one value given for 3 cell lines, strains, targets or settings
HSC-2 [20] = test: Induction of apoptosis in human HSC2 cells assessed as PARP1 cleavage at 7 uM after 24 hrs by chemiluminescence method; type: functional, cell-based
HSC-2 [21] = test: Cell cycle arrest in human HSC2 cells assessed as accumulation at G2/M phase at 7 uM after 24 hrs by propidium iodide staining-based method (reference value: 11%); type: functional
[22] = Cytotoxicity against HPLF after 48 hrs by MTT assay; type: cell-based; conditions: human, HPLF cells; method in brief: as §4
[23] = Cytotoxicity against HGF after 48 hrs by MTT assay; type: cell-based; conditions: human, HGF cells; method in brief: as §4
Rattus norvegicus [24] = test: Toxicity in rat assessed as overt toxicity at 30 mg/kg, po after 0.25 to 4 hrs; type: organism-based; conditions: in vivo; method in brief: as §3
[25] = Toxicity in ip dosed mouse; type: organism-based; conditions: in vivo; method in brief: as §5

Row | SMILES | CC50 (HL-60) [µM] | IC50 [1] [µM] | IC50 (CCRF-CEM) [µM] | CC50 at 48 h [6] [µM] | IC50 (L1210) [µM] | Selectivity Index [10] | CC50 (HSC-2 [11]) [µM] | Activity (Mus musculus [13]) | Selectivity Index [14] | Selectivity Index [15] | CC50 (HSC-4) [µM] | Selectivity Index [16] | Selectivity Index [17] | CC50 (HSC-3 [18]) [µM] | Selectivity Index [19] | CC50 at 48 h [22] [µM] | CC50 at 48 h [23] [µM] | further results
1 | O=C1/C(=C/c2ccccc2)CCC/C1=C\c1ccc(OC(=O)c2cccnc2)cc1 | 1.5 | 1.62 | 7.3 | 142 | 8.71 | 6.67 | 12.5 | Non-Toxic | 8.48 | 6.67 | 15.9 | 5.99 | 6.67 | 17.7 | 70.7 | 60 | 116 | Stability [2]: Stable; Activity (Mus musculus [3]): Toxic; Activity (Rattus norvegicus [4]): Non-Toxic; Activity (HSC-2 [5]): 86%; Stability [7]: Stable; Activity (HSC-2 [8]): 9.7%; Activity (Mus musculus [9]): Non-Toxic; Activity (HSC-3 [12]): inactive; Drug metabolism (Serum): Metabolite_Notdetected; Activity (HSC-2 [20]): Active; Activity (HSC-2 [21]): 1.5%
2 | COc1ccc(/C=C2\CCC/C(=C\c3ccc(O)cc3)C2=O)cc1 | – | 4.18 | 5.68 | – | 6.85 | – | – | – | – | – | – | – | – | – | – | – | – | –
3 | O=C1/C(=C/c2ccc(OC(=O)c3cccnc3)cc2)CCC/C1=C\c1ccc(OC(=O)c2cccnc2)cc1 | – | 22.6 | 169 | – | 213 | – | – | Non-Toxic | – | – | – | – | – | – | – | – | – | –
4 | Cc1ccc(/C=C2\CCC/C(=C\c3ccc(OC(=O)c4cccnc4)cc3)C2=O)cc1 | 1.9 | 2.88 | 9.49 | > 200 | 12.8 | >1.93 | 90.3 | Non-Toxic | >2.02 | >1.93 | 94.3 | >1.86 | >1.93 | 98 | >95.8 | 163 | 184 | Activity (Rattus norvegicus [24]): Non-Toxic
5 | O=C1/C(=C/c2ccccc2)CCC/C1=C\c1ccc(OC(=O)c2ccccc2)cc1 | – | 10.4 | 40.4 | – | 46.7 | – | – | Non-Toxic | – | – | – | – | – | – | – | – | – | –
6 | Cc1ccc(/C=C2\CCC/C(=C\c3ccc(OC(=O)c4ccccc4)cc3)C2=O)cc1 | – | 5.7 | 10.6 | – | 37.9 | – | – | Non-Toxic | – | – | – | – | – | – | – | – | – | –
7 | Cc1ccc(/C=C2\CCC/C(=C\c3ccc(O)cc3)C2=O)cc1 | – | 5.22 | 4.31 | – | 7.41 | – | – | – | – | – | – | – | – | – | – | – | – | –
8 | O=C1/C(=C/c2ccccc2)CCC/C1=C\c1ccc(O)cc1 | – | 5.17 | 5.82 | – | 7.32 | – | – | – | – | – | – | – | – | – | – | – | – | –
9 | O=C1/C(=C/c2ccc(OC(=O)c3cccnc3)cc2)CCC/C1=C\c1ccc([N+](=O)[O-])cc1 | > 200 | 38.1 | 48.1 | > 200 | 61.1 | 1 | 112 | Non-Toxic | >1.79 | 1 | > 200 | 1 | 1 | > 200 | 1 | > 200 | > 200 | –
10 | O=C(O)c1cccnc1 [NIACIN] | > 200 | > 500 | > 500 | > 200 | > 500 | 1 | > 200 | – | 1 | 1 | > 200 | 1 | 1 | > 200 | 1 | > 200 | > 200 | –
11 | N[C@@H](Cc1ccc(N(CCCl)CCCl)cc1)C(=O)O [MELPHALAN] | 0.89 | – | – | 37 | – | 1.46 | 12 | – | 5.61 | 1.46 | 46 | 1.46 | 1.46 | 46 | 75.6 | 92 | 73 | LD50 [25]: 21.7 mg/kg
12 | O=C1/C(=C/c2ccc(O)cc2)CCC/C1=C\c1ccc(O)cc1 | – | 5.52 | 6.84 | – | 13.5 | – | – | – | – | – | – | – | – | – | – | – | – | –
13 | O=C1/C(=C/c2ccc(Cl)cc2)CCC/C1=C\c1ccc(OC(=O)c2cccnc2)cc1 | 10.5 | 7.89 | 17.4 | 179 | 29.6 | 4.67 | 30.5 | Non-Toxic | 5.71 | 4.67 | 37.3 | 5.16 | 4.67 | 33.7 | 16.6 | 154 | 190 | –
14 | O=C1/C(=C/c2ccc(O)cc2)CCC/C1=C\c1ccc(Cl)cc1 | – | 4.9 | 2.69 | – | 6.44 | – | – | – | – | – | – | – | – | – | – | – | – | –
15 | COc1ccc(/C=C2\CCC/C(=C\c3ccc(OC(=O)c4cccnc4)cc3)C2=O)cc1 | 2.3 | 1.19 | 9.85 | > 200 | 7.63 | >8.81 | 30.3 | Non-Toxic | >6.6 | >8.81 | 22.7 | >12.5 | >8.81 | 16 | >87 | > 200 | > 200 | –

— ChEMBL document CHEMBL4004866, “6-Benzylidene-2-[4-(pyridin-3-ylcarboxy)benzylidene]cyclohexanones: A novel cluster of tumour-selective cytotoxins” (Bioorg Med Chem Lett, 2017)
